# Compound activity: PubChem BioAssay, several laboratories
# Most compounds without a hit are left out; they make up all but 5.7% or so of the library.
# T cruzi repl: inhibitors of intracellular T. cruzi growth, primary screen, luminescence, NIH3T3 host cells; hit rate 1.4% among 300,000; T. cruzi beta-gal in NIH3T3, 90 h; AID 1885, 2009; inhibition, % (concentration not given with the values);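 active = mean inhibition across valid replicates above about 55%, limit read from the data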;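 note: signal also drops with host cell toxicity which is not excluded here; 0% = plate median of DMSO wells and 100% = zero luminescence signal; higher percent means less beta-gal luminescence so fewer parasites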
#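 System: Mouse NIH/3T3 fibroblasts infected with β-gal-expressing T. cruzi Tulahuen C4 | Quantity: NIH/3T3 cells, 5,000 per well | Reagent: 5000 reporter trypomastigotes per well | Dosing: Compound pinned at 50 nL/well, DMSO | Schedule: 3 h host attachment, then at least 90 h co-culture | Detection: GalScreen luminescence, 60 min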
# Mdm2 MdmX PPI: inhibitors of human Mdm2-MdmX association, primary screen, cell-based, luminescence, split luciferase, SaOS-2, uHTS; Protein Mdm4 (Homo sapiens) + E3 ubiquitin-protein ligase Mdm2 (Homo sapiens), …; SaOS-2 split-luciferase Mdm2/MdmX complementation; hit rate 3% among 330,000; inhibition, % at 8 µM;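 active = inhibition of at least 50% at 8 µM in the primary screen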
# Target sequence (O15151 whole entry, looked up): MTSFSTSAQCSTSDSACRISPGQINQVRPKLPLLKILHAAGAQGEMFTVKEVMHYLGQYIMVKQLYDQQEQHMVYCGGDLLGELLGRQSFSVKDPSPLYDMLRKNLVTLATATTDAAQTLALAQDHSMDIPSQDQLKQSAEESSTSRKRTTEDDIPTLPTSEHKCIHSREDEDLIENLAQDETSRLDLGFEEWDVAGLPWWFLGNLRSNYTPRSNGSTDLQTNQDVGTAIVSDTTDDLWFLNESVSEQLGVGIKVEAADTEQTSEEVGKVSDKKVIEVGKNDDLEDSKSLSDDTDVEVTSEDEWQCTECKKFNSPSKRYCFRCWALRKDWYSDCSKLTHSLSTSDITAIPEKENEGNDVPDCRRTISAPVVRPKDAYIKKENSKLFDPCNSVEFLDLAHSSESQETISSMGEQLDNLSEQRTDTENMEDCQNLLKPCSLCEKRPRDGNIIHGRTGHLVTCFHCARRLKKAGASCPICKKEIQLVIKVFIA
# Target sequence (Q00987 whole entry, looked up): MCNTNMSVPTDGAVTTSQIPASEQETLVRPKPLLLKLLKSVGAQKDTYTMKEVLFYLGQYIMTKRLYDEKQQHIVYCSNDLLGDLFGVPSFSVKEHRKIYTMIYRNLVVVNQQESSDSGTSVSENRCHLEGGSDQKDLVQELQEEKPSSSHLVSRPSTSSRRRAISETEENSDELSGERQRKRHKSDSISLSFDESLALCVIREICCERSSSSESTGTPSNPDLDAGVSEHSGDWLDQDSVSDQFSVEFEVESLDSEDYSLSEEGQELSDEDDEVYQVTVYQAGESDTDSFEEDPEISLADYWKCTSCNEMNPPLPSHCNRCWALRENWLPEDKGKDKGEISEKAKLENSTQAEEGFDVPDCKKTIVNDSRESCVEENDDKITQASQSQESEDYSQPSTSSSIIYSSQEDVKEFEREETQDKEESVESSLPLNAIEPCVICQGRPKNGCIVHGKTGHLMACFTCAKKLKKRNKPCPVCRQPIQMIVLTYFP
# Calb FLC: C. albicans growth inhibition with fluconazole, primary screen, CaCi-2 strain, Alamar Blue fluorescence. C. albicans CaCi-2 + fluconazole, 48 h. growth inhibition, % (no concentration beside the values). hit rate 0.57% among 300,000. AID 1979, 2009;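 active = growth inhibition above about 58% in most replicates, limit read from the data, passing the limit was not always enough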;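 note: all wells also contain fluconazole at 8 µg/ml as a sub-toxic cotreatment; 0% = median of DMSO wells and 100% = median of geldanamycin control wells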
# CSC inhib: cancer stem cell viability inhibitors, primary screen, luminescence; cancer stem cell-like cells viability; inhibition, % at 7.5 µM; hit rate 1.1% among 300,000; AID 2717, 2010; in the data active = inhibition above about 75%; tested in HMLE shEcad cells
# Beta cell apopt: inhibitors of cytokine-induced beta cell apoptosis, primary screen, luminescence; protection from apoptosis, % (concentration not given with the values); INS-1E cytokine-induced death, ATP luminescence, 48 h; percent of positive-control rescue, neutral wells zero; AID 435005, 2010; hit rate 0.8% among 300,000;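 active = Every replicate reaches about 75%, or at least half do and their mean reaches it too, limit read from the data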;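 note: 0% = cytokine-treated negative control wells and 100% = positive control rescue; higher means more ATP so stronger rescue from cytokine killing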
# SKKanGAS inh: S. pyogenes SKKanGAS growth inhibitors in kanamycin, primary screen, streptokinase expression inhibitor project, SKKanGAS strain, BacTiter-Glo luminescence. AID 1662, 2009. 6 h. hit rate 1.3% among 300,000. inhibition, % at 7.5 µM;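 active = mean replicate score, as percent of positive control median, at least 50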;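 note: strain carries kanamycin resistance gene driven by streptokinase promoter and grows in 40 µg/ml kanamycin; loss of luminescence reflects streptokinase promoter inhibition or plain growth inhibition; 0% = median of DMSO wells and 100% = positive control at its reference dose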
# Numbers without * were called inactive; · = not tested or not shown.
SMILES,T cruzi repl,Mdm2 MdmX PPI,Calb FLC,CSC inhib,Beta cell apopt,SKKanGAS inh
Cc1ccc(NC2=NCCCS2)cc1Cl,33.3,-15.6,-21.9,5.8,-4.0,1.5
COc1ccc(C(c2ccc(OC)cc2)C(Cl)(Cl)Cl)cc1,·,28.2,·,32.5,-1.4,·
COc1cccc(C(=O)C2CCCN(Cc3cccc4c3OCO4)C2)c1 (configuration not stated),44.1,9.5,107.8*,1.5,13.4,4.8
O=[N+]([O-])c1ccc(CNCCc2ccccc2)cc1,58.6*,11.3,-2.2,-9.9,1.3,-5.0
COC(=O)C1=C(c2cc3ccccc3s2)C[C@@H]2CC[C@H]1N2C,·,6.2,·,-30.7,0.8,·
O=[N+]([O-])c1ccc(C[n+]2c(-c3ccccc3)cc(-c3ccccc3)cc2-c2ccccc2)cc1,51.6,-8.0,107.3*,18.4,14.3,-1.3
Clc1ccc(NC2=NCCCS2)cc1Cl,54.8*,4.6,-18.3,-3.6,-5.8,11.7
CN(C)C1C(=O)C(C(N)=O)=C(O)C2(O)C(=O)C3=C(O)c4c(O)cccc4C(C)(O)C3CC12 (configuration not stated),-1.2,·,·,-9.5,3.9,102.1*
COc1cccc(C(=O)C2CCCN(Cc3ccc4nonc4c3)C2)c1 (configuration not stated),34.2,35.0,19.3,-6.0,-2.0,15.0
Cc1cc(C)cc(N2C(=O)NC(=O)/C(=C\C=C\c3ccco3)C2=O)c1,-3.1,·,1.1,17.2,13.8,4.9
CN1C2CCC1/C(=C/c1ccccn1)C(=O)/C2=C\c1ccccn1,·,·,·,38.4,99.7*,·
Clc1ccc(CCC(Cn2ccnc2)Sc2c(Cl)cccc2Cl)cc1 (configuration not stated),·,41.7,·,85.7*,16.1,·
CCCCn1c(O)c(C(C)=NCCCN(CC)CC)c(=O)[nH]c1=O,58.4*,-11.5,-11.2,-12.5,3.5,-4.2
O=C(O)c1ccccc1NC(=O)N1C[C@H]2C[C@@H](C1)c1cccc(=O)n1C2,1.6,-6.4,5.0,16.2,-3.4,1.8
Clc1ccc(Cn2ccnc2)cn1,1.7,16.6,7.8,0.1,-1.3,-3.8
C=CC(=O)NCNC(=O)C=C,·,10.8,·,-9.1,-5.4,·
COC1=CC(=O)[C@]2(C=C1OC)OC[C@@H]1Oc3c(ccc4c3C=CC(C)(C)O4)C(=O)[C@@H]12,·,2.1,·,4.5,125.9*,·
COc1ccc2c(C)c(CC(=O)N3C[C@H]4C[C@@H](C3)c3cccc(=O)n3C4)c(=O)oc2c1C,29.6,21.0,-1.4,-10.9,-2.4,-3.3
C[C@]12CCC3C(CC[C@H]4C[C@@H](O)CC[C@]34C)C1CC[C@@H]2N (some centres not stated),·,2.3,·,23.3,-4.6,·
COc1ccccc1-n1c(O)c(C=NCCN2CCNCC2)c(=O)[nH]c1=O,-9.2,5.0,22.6,-9.0,-5.0,-4.5
N[C@@H]1C[C@H]1c1ccccc1,·,-14.1,·,-2.1,-9.1,·
O=c1[nH]c(=O)n(CCC2=CCCCC2)c(O)c1/C=N/Nc1ccccc1,30.9,9.1,-25.2,97.4*,0.4,-9.8
CC1CCC(C(C)C)C(OC(=O)COC(=O)c2ccccc2N)C1 (configuration not stated),-0.6,17.0,-0.6,22.8,9.3,67.4*
CSc1ncc(/C=C2/C(=O)NC(=O)N(c3ccc(C)cc3)C2=O)cn1,-1.8,-18.5,9.9,2.2,-2.0,1.4
N=c1sccn1Cc1ccccc1F,-7.0,·,-8.8,-8.6,2.3,-1.2
SMILES,T cruzi repl,Mdm2 MdmX PPI,Calb FLC,CSC inhib,Beta cell apopt,SKKanGAS inh
Cc1ccc(N2C(=O)NC(=O)/C(=C/c3cnn(-c4ccc(C)cc4)c3)C2=O)cc1,-0.7,-1.3,-5.5,9.6,85.2*,-2.0
O=C(N/N=C/c1c(O)n(Cc2ccco2)c(=O)[nH]c1=O)c1ccccc1O,1.3,-36.1,16.9,7.2,-3.1,67.9*
CC(=O)N1N=C(c2c(O)n(C)c(=O)n(C)c2=O)CC1c1ccccc1 (configuration not stated),-23.4,22.6,-7.6,33.7,10.4,51.4*
CNC(=S)N1CCn2cccc2C1c1cccnc1 (configuration not stated),36.2,-1.7,-4.3,11.5,-0.4,-2.5
O=C(NCC(c1cccnc1)N1CCN(c2ccccc2F)CC1)Oc1ccccc1 (configuration not stated),65.5*,2.8,1.0,1.6,4.0,4.6
ClCCN1CCN(c2ccnc3cc(Cl)ccc23)CC1,8.7,14.1,-4.3,-15.3,-0.8,1.2
CSc1ccc(CN2CCN(c3ccccc3C)CC2)cc1,2.7,16.5,-5.5,·,·,1.9
Cc1cc(C(=O)OCC(=O)Nc2ccccc2F)c(C)n1C1CC1,·,-43.8,·,·,·,·
CC1CCCCN1C(=O)Cn1cc(C=C2C(=O)N(C)C(=O)N(C)C2=O)c2ccccc21 (configuration not stated),-2.1,16.8,-1.8,-10.9,-5.1,5.3
Cc1nc2ccccc2c(=O)n1/N=C/c1cc(Br)cc(Br)c1O,-10.5,17.0,6.6,10.3,·,98.9*
O=C(CCc1nnc2ccc(NCc3ccccc3)nn12)N1CCC2(CC1)OCCO2,3.8,24.4,10.1,17.7,-1.4,-8.9
COc1ccc(N=Cc2c(O)n(Cc3ccccc3)c(=S)[nH]c2=O)c(OC)c1,7.4,23.3,41.1,5.5,2.5,2.0
O=C(c1ccc(Cl)cc1)C1CCCN(Cc2cccc3cnccc23)C1 (configuration not stated),47.9,18.6,6.3,28.5,10.7,-5.9
CN(C)[C@@H]1C(=O)C(C(N)=O)=C(O)[C@@]2(O)C(=O)C3=C(O)c4c(O)cccc4[C@@](C)(O)[C@H]3C[C@@H]12,1.9,18.7,·,-3.8,-2.2,0.8
COCCN1Cc2cc(=O)n3c([nH]c4ccccc43)c2C1=N,-12.8,0.1,7.2,-2.8,0.1,4.3
CCc1ccc(N2C(=O)NC(=O)/C(=C\C=C\c3ccco3)C2=O)cc1,-5.2,49.9,13.4,115.9*,9.0,18.5
CCC(C)n1c(O)c(C=NCCc2ccccc2)c(=O)[nH]c1=S (configuration not stated),1.3,-27.7,7.4,-3.9,-5.7,-0.3
O=C(N/N=C/c1c(O)n(Cc2ccc(F)cc2)c(=S)[nH]c1=O)c1ccncc1,-11.2,16.5,-1.1,5.1,-10.0,101.1*
CCC(C)NC(=O)c1c(N)n(CCCOC)c2nc3ccccc3nc12 (configuration not stated),-6.7,16.2,8.5,19.5,-4.2,5.3
CC(C)c1ccc(N2C(=O)NC(=O)/C(=C/C=C/c3ccco3)C2=O)cc1,2.0,·,-10.5,98.0*,64.6,5.5
C/C=C(\C)C(=O)N[C@@H](c1ccccc1)[C@@H](O)C(=O)O[C@H]1C[C@@]2(O)[C@@H](OC(=O)c3ccccc3)C3[C@](C)(C(=O)[C@H](OC(C)=O)C(=C1C)C2(C)C)[C@H](O)C[C@H]1OC[C@@]31OC(C)=O (some centres not stated),56.4*,40.0,7.3,-10.8,4.5,9.0
